We go through two molecules from ChEMBL document CHEMBL3407428, “Synthesis, in vitro and in vivo antitumor activity of scopoletin-cinnamic acid hybrids” (Eur J Med Chem, 2015).

Activity calls are given as the source filed them. The rule behind the calls is not given here.

Series [1] relates to MDA-MB-231. The experiment in a line: Cytotoxicity against human MDA-MB-231 cells assessed as growth inhibition at 10^-5 M after 72 hrs by MTT assay relative to control. The conditions noted are these: MDA-MB-231, 72 h, read-out: GI. Type of series: functional. On the technique in general: Tetrazolium dyes change colour on reduction, which living cells bring about.
The subject of series [2] is Lewis lung carcinoma cell line. Put plainly: Antitumor activity against mouse LLC cells allografted in C57BL/6 mouse assessed as tumor growth inhibition at 2.5 mg/kg, ip administered for 14 days measured on day 15 relative to control. Type of series: functional. The following applies: route intraperitoneal, read-out: TGI. An outline of the steps: (§1)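 Female C57BL/6 mice (18–22 g) given 3 × 10^6 Lewis lung cancer cells subcutaneously in the right flank; dosing began 7 to 21 days after inoculation. Mice were randomized into groups of 10. Treatment was intraperitoneal daily for 14 days at 2.5, 5 or 10 mg/kg, with a saline control group. Tumors were excised and weighed when the mice were killed after 14 days.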

Series [3] in a line: Cytotoxicity against human HCT116 cells assessed as growth inhibition at 10^-5 M after 72 hrs by MTT assay relative to control. Type of series: functional. The conditions noted are these: HCT-116, 72 h, read-out: GI.
Series [4] relates to A549. The experiment in a line: Cytotoxicity against human A549 cells assessed as growth inhibition at 10^-5 M after 72 hrs by MTT assay relative to control. Type of series: functional. The conditions noted are these: A549, 72 h, read-out: GI.
A further series concerns HeLa. Put plainly: Cytotoxicity against human HeLa cells assessed as growth inhibition at 10^-5 M after 72 hrs by MTT assay relative to control. Type of series: functional. The conditions noted are these: read-out: GI.
Series [5] has as its system MDA-MB-231. The experiment in a line: Cytotoxicity against human MDA-MB-231 cells assessed as growth inhibition after 72 hrs by MTT assay. The conditions noted are these: MDA-MB-231, 72 h. It counts as functional, cell-based. In a few lines: (§2)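 MTT viability assay. Cells were seeded at 5000 per well, incubated overnight, then exposed to compound at a range of concentrations for 72 h. MTT was added from a 5 mg/mL stock for 4 h, and absorbance was read at 570 nm. IC50 (50% viability inhibition) was calculated by the logit method. Each concentration was run at least three times.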

Another series deals with MCF7. Put plainly: Cytotoxicity against human MCF7 cells assessed as growth inhibition at 10^-5 M after 72 hrs by MTT assay relative to control. Type of series: functional. The following applies: MCF7, 72 h, read-out: GI.
In series [6] the test system is Mus musculus. The experiment in a line: Toxicity in C57BL/6 mouse allografted with mouse LLC cells assessed as decrease in body weight at 2.5 mg/kg, ip administered for 14 days measured during compound dosing. It counts as organism-based. The arrangement: dose 2.5 mg/kg, route intraperitoneal. The following applies: in vivo, 336 h. An outline of the steps:
(§3)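 LLC-bearing female C57BL/6 mice (18–22 g; 3 × 10^6 cells s.c., right flank) were randomized into groups of 10 and dosed i.p. daily for 14 days, with a saline control. Body weight was recorded every day from the first treatment.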

Series [7] in a line: Cytotoxicity against human HCT116 cells assessed as growth inhibition after 72 hrs by MTT assay. The following applies: HCT-116, 72 h. It counts as functional, cell-based. In a few lines:
as §2

Series [8] has as its system A549. Put plainly: Cytotoxicity against human A549 cells assessed as growth inhibition after 72 hrs by MTT assay. Type of series: functional, cell-based. The conditions noted are these: A549, 72 h. An outline of the steps:
as §2

The subject of series [9] is Lewis lung carcinoma cell line. Put plainly: Antitumor activity against mouse LLC cells allografted in ip dosed C57BL/6 mouse assessed as tumor growth inhibition administered for 14 days measured on day 15. It counts as functional, organism-based. In a few lines:
as §1

Series [10] concerns A549. Put plainly: Cell cycle arrest in human A549 cells assessed as accumulation at S phase at 1 uM after 24 hrs by propidium iodide staining-based flow cytometric analysis relative to control. Type of series: functional. An outline of the steps: (§4)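 A549 cells (3 × 10^5 per well) were seeded overnight, then treated at 0, 0.01, 0.1 or 1 µM for 24 h. Cells were harvested, washed in cold PBS and fixed in cold 70% ethanol for at least 24 h. They were then RNase A-treated and stained with propidium iodide (50 µg/mL) at room temperature. DNA content was analysed by FACSCalibur flow cytometry.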
A general note: A flow cytometer gives signals particle by particle.

Series [11] relates to A549. The experiment in a line: Cell cycle arrest in human A549 cells assessed as accumulation at S phase at 0.01 uM after 24 hrs by propidium iodide staining-based flow cytometric analysis relative to control. It counts as functional. In a few lines:
as §4

Series [12] concerns A549. The experiment in a line: Induction of apoptosis in human A549 cells assessed as dead cells at 1 uM after 24 hrs by Annexin V and propidium iodide staining-based flow cytometric analysis (reference value: 1.4%). It counts as functional.
The subject of series [13] is A549. Put plainly: Induction of apoptosis in human A549 cells assessed as dead cells at 0.01 uM after 24 hrs by Annexin V and propidium iodide staining-based flow cytometric analysis (reference value: 1.4%). It counts as functional.
For series [14], the system named is A549. The experiment in a line: Cell cycle arrest in human A549 cells assessed as accumulation at G2/M phase at 0.01 to 1 uM after 24 hrs by propidium iodide staining-based flow cytometric analysis. Type of series: functional. An outline of the steps: as §4
Series [15] has as its system A549. Put plainly: Induction of apoptosis in human A549 cells assessed as early apoptotic cells at 1 uM after 24 hrs by Annexin V and propidium iodide staining-based flow cytometric analysis (reference value: 8.2%). It counts as functional.
Series [16] concerns A549. Put plainly: Induction of apoptosis in human A549 cells assessed as late apoptotic cells at 0.1 uM after 24 hrs by Annexin V and propidium iodide staining-based flow cytometric analysis (reference value: 7.4%). It counts as functional.
The subject of series [17] is A549. The experiment in a line: Cell cycle arrest in human A549 cells assessed as accumulation at G0/G1 phase at 0.01 to 1 uM after 24 hrs by propidium iodide staining-based flow cytometric analysis. Type of series: functional. The following applies: in the assay text read “S phase” for “G0/G1 phase”. An outline of the steps:
as §4

The subject of series [18] is A549. Put plainly: Cell cycle arrest in human A549 cells assessed as accumulation at S phase at 0.1 uM after 24 hrs by propidium iodide staining-based flow cytometric analysis relative to control. Type of series: functional. In a few lines: as §4
The test system of series [19] is A549. The experiment in a line: Induction of apoptosis in human A549 cells assessed as viable cells at 0.01 uM after 24 hrs by Annexin V and propidium iodide staining-based flow cytometric analysis (reference value: 83%). Type of series: functional. The conditions noted are these: A549, 24 h, read-out: Activity.
Series [20] concerns A549. Put plainly: Induction of apoptosis in human A549 cells assessed as early apoptotic cells at 0.01 uM after 24 hrs by Annexin V and propidium iodide staining-based flow cytometric analysis (reference value: 8.2%). It counts as functional.
Series [21] deals with Lewis lung carcinoma cell line. The experiment in a line: Antitumor activity against mouse LLC cells allografted in C57BL/6 mouse assessed as tumor growth inhibition at 5 mg/kg, ip administered for 14 days measured on day 15 relative to control. Type of series: functional. The following applies: route intraperitoneal, read-out: TGI. An outline of the steps: as §1
Series [22] relates to A549. The experiment in a line: Induction of apoptosis in human A549 cells assessed as early apoptotic cells at 0.1 uM after 24 hrs by Annexin V and propidium iodide staining-based flow cytometric analysis (reference value: 8.2%). It counts as functional.
Series [23] deals with A549. Put plainly: Induction of apoptosis in human A549 cells assessed as viable cells at 0.1 uM after 24 hrs by Annexin V and propidium iodide staining-based flow cytometric analysis (reference value: 83%). It counts as functional. The following applies: A549, 24 h, read-out: Activity.
For series [24], the system named is A549. Put plainly: Induction of apoptosis in human A549 cells assessed as viable cells at 1 uM after 24 hrs by Annexin V and propidium iodide staining-based flow cytometric analysis (reference value: 83%). Type of series: functional. The conditions noted are these: A549, 24 h, read-out: Activity.
Series [25] has as its system A549. Put plainly: Induction of apoptosis in human A549 cells assessed as dead cells at 0.1 uM after 24 hrs by Annexin V and propidium iodide staining-based flow cytometric analysis (reference value: 1.4%). Type of series: functional.
Series [26] has as its system A549. Put plainly: Induction of apoptosis in human A549 cells assessed as late apoptotic cells at 1 uM after 24 hrs by Annexin V and propidium iodide staining-based flow cytometric analysis (reference value: 7.4%). It counts as functional.
For series [27], the system named is Lewis lung carcinoma cell line. The experiment in a line: Antitumor activity against mouse LLC cells allografted in C57BL/6 mouse assessed as tumor growth inhibition at 10 mg/kg, ip administered for 14 days measured on day 15 relative to control. It counts as functional. The following applies: route intraperitoneal, read-out: TGI. An outline of the steps:
as §1

Series [28] concerns Mus musculus. Put plainly: Toxicity in C57BL/6 mouse allografted with mouse LLC cells assessed as change in body weight at 2.5 to 10 mg/kg, ip administered for 14 days measured during compound dosing. Type of series: organism-based. The arrangement: dose 2.5-10 mg/kg, route intraperitoneal. The following applies: in vivo, 336 h. An outline of the steps: as §3
Series [29] has as its system A549. The experiment in a line: Induction of apoptosis in human A549 cells assessed as late apoptotic cells at 0.01 uM after 24 hrs by Annexin V and propidium iodide staining-based flow cytometric analysis (reference value: 7.4%). It counts as functional.

In the case of `COc1cccc2c1C(=O)c1c(O)c3c(c(O)c1C2=O)C[C@@](O)(C(=O)CO)C[C@@H]3O[C@H]1C[C@H](N)[C@H](O)[C@H](C)O1` [DOXORUBICIN], the inhibition of growth at 10 µM in the series on MDA-MB-231 [1] was 89.3%; in series [3], 79%; in the series on A549 [4] it was 92%; with HeLa, 82%; in the series on MCF7, 84.9%. In addition, the inhibition in vivo at 2.5 mg/kg in [2] came to 52.5%. For the same molecule, the figures for the IC50 (with MDA-MB-231 [5]; in series [7]; in the series with A549 [8]) were 1.55 µM, 0.477 µM and 1.28 µM, respectively. In the series with Mus musculus [6], the Activity result is on record as “Toxic”.
Turning to `COc1cc2cc(NC(=O)/C=C/c3ccc(Cl)cc3)c(=O)oc2cc1O`, the inhibition of growth at 10 µM with MDA-MB-231 [1] was 70.8%; in [3], 64.3%; with A549 [4] it was 87.9%; in the series on HeLa, 86.2%; in the series on MCF7, 70.1%. In addition, in series [9], the TGI entry is “Dose-dependent effect”. The inhibition in vivo at 2.5 mg/kg in [2] came to 18.1%. The Activity was 19.3% with A549 [10]; 9.2% in the series on A549 [11]; 1.8% in the series with A549 [12]; 4.3% in the series with A549 [13]; 24.3% in the series with A549 [15]; 3.6% with A549 [16]. For the same molecule, the Activity with A549 [18] is reported as 19.6%; with A549 [20] it was 5.7%; with A549 [22] it was 8.3%; in the series on A549 [25] it was 2.4%; in the series with A549 [26] it was 7.3%; in the series on Mus musculus [28] it was “Non-toxic”. Further, the Activity in the series on A549 [29] was determined as 3.7%. In addition, the outcome with A549 [14] was inactive. In addition, the result in the series with A549 [17] was Active. The values for the IC50 (with MDA-MB-231 [5]; in series [7]; in the series with A549 [8]) were 0.231 µM, 0.684 µM and 0.249 µM, respectively. Moreover, the viability at 0.01 µM with A549 [19] turned out to be 86.4%. In series [21], the inhibition in vivo at 5 mg/kg was determined as 33.6%. Moreover, the viability at 0.1 µM with A549 [23] worked out at 85.7%. Besides, in the series on A549 [24], the viability at 1 µM was 66.5%. In addition, the inhibition in vivo at 10 mg/kg in series [27] amounted to 49.5%.
